In ChEMBL document CHEMBL1955829, “Synthesis and biological evaluation of 4β-sulphonamido and 4β-[(4'-sulphonamido)benzamide]podophyllotoxins as DNA topoisomerase-IIα and apoptosis inducing agents” (2012):
Calls of active or inactive are those of the source. No cut-off for these calls is given here.

Assays:
HOP-62 = experiment: Growth inhibition of human HOP62 cells after 48 hrs by sulforhodamine B assay; format: functional; details: HOP-62, 48 h
Method in brief: (§1)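 Cells grown in DMEM with 10% FBS and 2 mM L-glutamine, plated at densities set by doubling time, and held 24 h before dosing. Exposure was 48 h to 0.1, 1, 10 and 100 µM in triplicate wells. Cells fixed with cold TCA (final 10%) 60 min at 4 °C and stained with 0.4% SRB 20 min. Bound dye eluted in 10 mM Tris base and read at 540 nm (690 nm reference). GI50 is the concentration giving 50% reduction in net protein gain versus control; values are the mean of three determinations.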

[1] = Growth inhibition of human DWD cells after 48 hrs by sulforhodamine B assay; format: functional; method in brief: as §1
MCF7 = experiment: Growth inhibition of human MCF7 cells after 48 hrs by sulforhodamine B assay; format: functional; details: MCF7, 48 h; method in brief: as §1
COLO 205 [2] = experiment: Growth inhibition of human COLO205 cells after 48 hrs by sulforhodamine B assay; format: functional; details: COLO 205, 48 h; method in brief: as §1
ZR-75-1 = experiment: Growth inhibition of human ZR-75-1 cells after 48 hrs by sulforhodamine B assay; format: functional; details: ZR-75-1, 48 h; method in brief: as §1
KB = experiment: Growth inhibition of human KB cells after 48 hrs by sulforhodamine B assay; format: functional; method in brief: as §1
A549 = experiment: Growth inhibition of human A549 cells after 48 hrs by sulforhodamine B assay; format: functional; details: A549, 48 h; method in brief: as §1
A2780 = experiment: Growth inhibition of human A2780 cells after 48 hrs by sulforhodamine B assay; format: functional; details: A2780, 48 h; method in brief: as §1
COLO 205 [3] = experiment: Cytotoxicity against human COLO205 cells at 2 uM after 24 hrs by MTT assay; format: functional, cell-based
Method in brief: (§2)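 Colo-205 cells plated at 10,000 per well, left overnight, then exposed 24 h at 2, 4 or 8 µM. MTT added for 2 h at 37 °C, formazan dissolved in extraction buffer, and optical density read at 570 nm against untreated cells.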

COLO 205 [4] = experiment: Cytotoxicity against human COLO205 cells at 4 uM after 24 hrs by MTT assay; format: functional, cell-based; method in brief: as §2
COLO 205 [5] = experiment: Cell cycle arrest in human COLO205 cells assessed as accumulation at G1 phase at 4 uM after 24 hrs by FACS analysis (reference value: 60.89%); format: functional
Method in brief: (§3)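 Colo-205 cells seeded at […] per 60 mm dish and treated 24 h at 4 µM; TSA arm used TSA at 4 µM for 12 h. Cells trypsinised, fixed in ice-cold 70% ethanol 30 min at 4 °C, RNase 1 mg/mL 30 min at 37 °C, then propidium iodide/citrate/Triton stain. DNA content of 20,000 events read by flow cytometry; phase percentages from histograms.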

COLO 205 [6] = experiment: Cell cycle arrest in human COLO205 cells assessed as accumulation at S phase at 4 uM after 24 hrs by FACS analysis (reference value: 8.91%); format: functional; method in brief: as §3
COLO 205 [7] = experiment: Cytotoxicity against human COLO205 cells at 8 uM after 24 hrs by MTT assay; format: functional, cell-based; method in brief: as §2
COLO 205 [8] = experiment: Cell cycle arrest in human COLO205 cells assessed as accumulation at G2/M phase at 4 uM after 24 hrs by FACS analysis (reference value: 25.92%); format: functional; method in brief: as §3
COLO 205 [9] = experiment: Cell cycle arrest in human COLO205 cells assessed as accumulation at G0 phase at 4 uM after 24 hrs by FACS analysis (reference value: 4.29%); format: functional; method in brief: as §3
COLO 205 [10] = experiment: Up-regulation of topoisomerase 2alpha in human COLO205 cells at 4 uM after 24 hrs by Western blotting analysis in presence of HDAC inhibitor, trichostatin A; format: functional, cell-based
Method in brief: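 Colo-205 cells exposed 24 h to test agent plus TSA, each at 4 µM. Western blot of lysates probed for topo-IIα, with β-actin as loading control.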

COLO 205 [11] = experiment: Induction of apoptosis in human COLO205 cells assessed as down regulation of Bcl-2 at 4 uM after 24 hrs by ELISA; format: functional, cell-based
Method in brief: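 Colo-205 cells treated 24 h at 4 µM, with etoposide and camptothecin as controls. Lysates added to Bcl2-antibody-coated wells, followed by a biotin-conjugated anti-human Bcl2 monoclonal antibody, in a Bcl2 ELISA.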

Compound	GI50 (HOP-62)	GI50 [1]	GI50 (MCF7)	GI50 (COLO 205 [2])	GI50 (ZR-75-1)	GI50 (KB)	GI50 (A549)	GI50 (A2780)	Activity (COLO 205 [3])	Activity (COLO 205 [4])	Activity (COLO 205 [5])	Percentage of cells in S phase (COLO 205 [6])	Activity (COLO 205 [7])	Percentage of cells in G2/M phase (COLO 205 [8])	Activity (COLO 205 [9])	Activity (COLO 205 [10])	Activity (COLO 205 [11])
COc1ccc(S(=O)(=O)Nc2ccc(C(=O)N[C@@H]3c4cc5c(cc4[C@@H](c4cc(OC)c(OC)c(OC)c4)[C@H]4C(=O)OC[C@@H]43)OCO5)cc2)cc1	2.71 µM	2.02 µM	0.16 µM	2.51 µM	2.12 µM												
COc1cc([C@@H]2c3cc4c(cc3[C@@H](NS(=O)(=O)c3cc(Cl)sc3Cl)[C@H]3COC(=O)[C@H]23)OCO4)cc(OC)c1OC	2 µM	0.15 µM	0.11 µM	0.15 µM	2.5 µM	2.1 µM	0.14 µM	0.16 µM									
COc1cc([C@@H]2c3cc4c(cc3[C@@H](NS(=O)(=O)c3cccc5nsnc35)[C@H]3COC(=O)[C@H]23)OCO4)cc(OC)c1OC	2.21 µM		2.21 µM		2.51 µM		2.71 µM	2.31 µM									
COc1cc([C@@H]2c3cc4c(cc3[C@@H](NS(=O)(=O)c3ccc(Oc5ccccc5)cc3)[C@H]3COC(=O)[C@H]23)OCO4)cc(OC)c1OC		2.91 µM	2.21 µM		2.31 µM	2.31 µM	2.11 µM	2.4 µM									
COc1cc([C@@H]2c3cc4c(cc3[C@@H](NS(=O)(=O)c3sc(NC(C)=O)nc3C)[C@H]3COC(=O)[C@H]23)OCO4)cc(OC)c1OC	0.16 µM	0.14 µM	0.15 µM	0.11 µM	0.17 µM	0.17 µM	0.12 µM	0.15 µM									
COc1cc([C@@H]2c3cc4c(cc3[C@@H](NC(=O)c3ccc(NS(=O)(=O)c5ccc(Oc6ccccc6)cc5)cc3)[C@H]3COC(=O)[C@H]23)OCO4)cc(OC)c1OC	2 µM	2.1 µM			2.9 µM	2.01 µM	2.7 µM										
COc1cc([C@@H]2c3cc4c(cc3[C@@H](NC(=O)c3ccc(NS(=O)(=O)c5cccc6ccccc56)cc3)[C@H]3COC(=O)[C@H]23)OCO4)cc(OC)c1OC	2.22 µM		2.32 µM	2.12 µM	2.81 µM	2 µM	2.6 µM	2 µM									
COc1cc([C@@H]2c3cc4c(cc3[C@@H](NS(=O)(=O)c3cccc5ccccc35)[C@H]3COC(=O)[C@H]23)OCO4)cc(OC)c1OC	2.4 µM	2 µM	0.09 µM	2.1 µM	2.1 µM	2.3 µM	0.16 µM	1.91 µM									
COc1cc([C@@H]2c3cc4c(cc3[C@@H](NS(=O)(=O)c3cccc5cccnc35)[C@H]3COC(=O)[C@H]23)OCO4)cc(OC)c1OC	0.06 µM	0.17 µM	0.12 µM	0.04 µM	0.08 µM	0.06 µM	0.04 µM	0.08 µM	Active	Active	58.41%	10.35%	Active	28.19%	3.06%		
COc1cc([C@@H]2c3cc4c(cc3[C@@H](NS(=O)(=O)c3ccc(S(=O)(=O)c5ccccc5)s3)[C@H]3COC(=O)[C@H]23)OCO4)cc(OC)c1OC		2.61 µM	0.14 µM		2.11 µM	2.11 µM		2.3 µM									
COc1cc([C@@H]2c3cc4c(cc3[C@@H](NS(=O)(=O)c3ccc(-c5ccccc5)cc3)[C@H]3COC(=O)[C@H]23)OCO4)cc(OC)c1OC	2.01 µM	2.21 µM	2.61 µM	2.71 µM	2.3 µM		2 µM	2.11 µM									
COc1cc([C@@H]2c3cc4c(cc3[C@@H](NC(=O)c3ccc(NS(=O)(=O)c5cccc6nsnc56)cc3)[C@H]3COC(=O)[C@H]23)OCO4)cc(OC)c1OC	2.91 µM	2.8 µM	0.17 µM		2.23 µM			2.11 µM									
COc1cc([C@@H]2c3cc4c(cc3[C@@H](NS(=O)(=O)c3ccc(Br)s3)[C@H]3COC(=O)[C@H]23)OCO4)cc(OC)c1OC	0.04 µM	0.05 µM	0.13 µM	0.04 µM	0.18 µM	0.04 µM	0.12 µM	0.06 µM	Active	Active	34.67%	16.51%	Active	37.78%	11.04%		
COc1cccc2c1C(=O)c1c(O)c3c(c(O)c1C2=O)C[C@@](O)(C(=O)CO)C[C@@H]3O[C@H]1C[C@H](N)[C@H](O)[C@H](C)O1 [DOXORUBICIN]	0.14 µM	0.1 µM	0.17 µM	0.14 µM		0.17 µM		0.16 µM									
COc1cc([C@@H]2c3cc4c(cc3[C@@H](NC(=O)c3ccc(NS(=O)(=O)c5cccc6cccnc56)cc3)[C@H]3COC(=O)[C@H]23)OCO4)cc(OC)c1OC	2.61 µM	0.14 µM	2.9 µM	2.31 µM			2.51 µM	2.42 µM									
COc1cc([C@@H]2c3cc4c(cc3[C@@H](NC(=O)c3ccc(NS(=O)(=O)c5ccc(Br)s5)cc3)[C@H]3COC(=O)[C@H]23)OCO4)cc(OC)c1OC	2.01 µM	2.5 µM	2.71 µM		2.9 µM			2.11 µM									
COc1cc([C@@H]2c3cc4c(cc3[C@@H](NC(=O)c3ccc(NS(=O)(=O)c5ccc(-c6ccccc6)cc5)cc3)[C@H]3COC(=O)[C@H]23)OCO4)cc(OC)c1OC		2.88 µM	2.3 µM	2.8 µM	2.11 µM	2.5 µM		2.51 µM									
CC[C@@]1(O)C(=O)OCc2c1cc1n(c2=O)Cc2cc3ccccc3nc2-1																inactive	Active
